D1 allo mod: allosteric modulators of human D1 dopamine receptor; P21728; HEK293 D1, CRE-luciferase, dopamine EC30 potentiation; actives deviate in either direction; B-score at 10 µM; 58,000 tested, 5.9% active; AID 641;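 active = luminescence count or its row- and column-corrected plate score outside the 99.7% band of the plate's sample wells, on either side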
SF1 activator: activators of human nuclear receptor SF-1; CHO-K1 Gal4-SF-1 LBD luciferase reporter; % increase over DMSO SF-1-specific signal; activation, % at 10 µM; 65,000 tested, 1.9% active; Q13285;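 active = activation above the mean activation of all tested compounds plus 3 SD, cut at about 50% in these data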
Target sequence (Q13285 whole entry, looked up, the tested form may be a part): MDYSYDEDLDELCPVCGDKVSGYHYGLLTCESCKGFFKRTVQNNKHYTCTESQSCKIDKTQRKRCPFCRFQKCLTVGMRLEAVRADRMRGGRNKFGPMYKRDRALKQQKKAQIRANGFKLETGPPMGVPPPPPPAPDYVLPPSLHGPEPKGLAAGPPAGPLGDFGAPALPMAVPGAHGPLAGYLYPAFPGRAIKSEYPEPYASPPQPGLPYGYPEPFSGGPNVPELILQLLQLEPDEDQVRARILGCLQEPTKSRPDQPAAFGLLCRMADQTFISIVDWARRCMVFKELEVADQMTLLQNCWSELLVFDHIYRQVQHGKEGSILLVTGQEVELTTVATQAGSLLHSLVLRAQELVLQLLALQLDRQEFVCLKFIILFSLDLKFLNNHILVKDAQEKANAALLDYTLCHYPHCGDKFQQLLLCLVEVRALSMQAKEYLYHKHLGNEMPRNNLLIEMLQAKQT
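Material: Transient Gal4-SF-1 LBD reporter, CHO-K1 | Input: 4,000 cells/well | Dosing: One dose, 10 µM compound, 1% DMSO | Incubation: 20 h compound treatment, 37 °C | Detection: SteadyLite luciferase luminescence | Evaluation: Percent activation relative to DMSO median and mock-transfected background | Benchmarks: DMSO-treated SF-1-transfected cells as negative, DMSO-treated mock-transfected cells lacking SF-1 as background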
M1 agonist: activates the M1 muscarinic receptor | CHO-M1 cells, Fluo-4 calcium fluorescence, agonist mode; stronger effect = higher value | B-score at 10 µM | 64,000 tested, 3% active | AID 626;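 active = fluorescence rise, raw or as B-score row- and column-corrected plate score, outside the 99.7% band of its plate's samples, either direction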
M1 antag: M1 muscarinic receptor (rat) antagonism; CHO-M1 cells, Fluo-4 calcium, ACh EC80 antagonist mode; stronger effect = lower value; 64,000 tested, 3.4% active; B-score at 10 µM; P08482;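 active = calcium fluorescence response, raw or row-and-column corrected B-score, differing from the plate sample mean either way at a set confidence level, mostly lower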
HePTP inh: inhibitors of human HePTP phosphatase. P35236. recombinant HePTP phosphatase activity, OD absorbance. inhibition, % at 20 µM. 110,000 tested, 0.64% active. AID 521; in the data active = inhibition above about 50%; inconclusive = no clear call, values can overlap the other calls;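 note: plate controls were vehicle for no effect and reference inhibitor for full effect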
RORa activator: activates the human nuclear receptor RORA; activation, % at 10 µM; 65,000 tested, 1.5% active; P35398; CHO-K1 Gal4-RORA LBD luciferase reporter, luminescence; percent increase over mock-subtracted basal signal;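 active = activation above the mean of all tested compounds plus 3 SD, cut at about 49% in these data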;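 note: 0% = DMSO-treated RORA cells and 100% = added signal equal to DMSO minus mock-transfected cells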
M1 agonist conf: rat M1 muscarinic agonism, confirmation; shares compounds with M1 agonist; CHO-M1 cells, Fluo-4 calcium fluorescence, agonist mode; actives lie on both sides; fluorescence change (max-min) at 10 µM; 1,700 tested, 19% active; AID 1488;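 active = fluorescence change differs from the solvent-only DMSO control mean at a set confidence level in both duplicate runs; inconclusive = differs from solvent-only control mean in just one of two runs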;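 note: an EC20 dose of acetylcholine follows compound addition during the same imaging run; raw fluorescence intensity difference in instrument units with no normalization to controls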
M4 agonist ctr: activates rat M4 receptor in counter-screen for M1 agonists. fluorescence change (max-min) at 10 µM. CHO M4/Gqi5 cells, Fluo-4 calcium fluorescence, agonist mode; actives lie on both sides. shares compounds with M1 agonist. 1,700 tested, 9% active. AID 1741;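 active = fluorescence change differing from the plate's solvent-only control wells at 99.7% confidence in both duplicates, whether higher or lower; inconclusive = differs from solvent controls in only one of two duplicates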
* marks the source's active call; other numbers are inactive results; ? = inconclusive; nt = no result shown. A selection: hits, their analogues and other compounds. The true share with any hit is near 8.2%.

SMILES	D1 allo mod	SF1 activator	M1 agonist	M1 antag	HePTP inh	RORa activator	M1 agonist conf	M4 agonist ctr
Cn1c(=O)cc(SCC(=O)N2CCCC2)c2ccccc21	-0.44	1	0.13	-0.2	5	10	nt	nt
Cc1ccc(CS(=O)(=O)CCC(=O)NCc2cccs2)cc1	0.34	-4	4*	0.56	0	3	-21	-39
COC(=O)c1ccccc1NC(=O)CSc1nc2c(c(=O)n(C)c(=O)n2C)n1C	0.57	-20	-0.21	1.2	10	7	nt	nt
Cc1nn(C)cc1/C=N/O	-0.6	-3	0.034	-0.1	5	-12	nt	nt
CCCCNC(=O)c1nnn(-c2ccccc2)c1N	0.33	67*	-0.0097	-0.19	-1	24	nt	nt
c1ccc(CSc2nnnn2-c2ccc3c(c2)OCCO3)nc1	1.1	24	6.7*	0.22	11	-3	-9.7	-24
COc1ccc(NC(=O)C2CCCN(S(=O)(=O)c3cccc4cccnc34)C2)c(OC)c1 (stereo not drawn)	-0.97	-11	3.1*	-0.22	6	8	-32*	?
O=C(Cn1nnc(-c2ccccc2-n2cnnn2)n1)c1ccccc1	nt	6	nt	nt	1	-2	nt	nt
O=C(c1ccc2c(c1)OCCO2)N1CCN(c2ccc([N+](=O)[O-])cc2Cl)CC1	nt	nt	nt	nt	-1	nt	nt	nt
O=C(Cn1cnc2c(nnn2-c2ccc(F)cc2)c1=O)N1CCCc2ccccc21	1.8	25	-3.2*	0.44	-5	29	16	-41
CCOC(=O)COc1ccc(S(=O)(=O)NCc2ccco2)cc1	0.055	1	-0.97	-0.18	9	1	nt	nt
CCOC(=O)C1CCCN(Cc2nc(N)nc(Nc3ccc(OC)cc3)n2)C1 (stereo not drawn)	-1.1	-7	3.6	0.019	12	1	nt	nt
COc1ccc(Cl)cc1N(CC(=O)NCCCC(C)(C)C1OCCO1)S(=O)(=O)c1ccc(C)c([N+](=O)[O-])c1	nt	nt	nt	nt	-13	nt	nt	nt
Cc1ccc(-n2nc(-c3cccnc3)cc2C(=O)N2CCOCC2)c(C)c1	-0.079	2	20*	-0.3	15	2	?	-26
COCCCNC(=O)CCCn1c(=O)[nH]c2ccccc2c1=O	0.13	-7	2*	0.23	4	-11	-20	-47
CCOC(=O)c1c(NC(=O)c2nn(CC)cc2Br)c(C#N)nn1-c1ccccc1	2.5	-7	0.2	0.15	4	13	nt	nt
COc1ccccc1NS(=O)(=O)c1ccc(C)cc1C	nt	nt	nt	nt	4	nt	nt	nt
Cc1cc(C)cc(N2C(=O)NC(=O)/C(=C\c3c(F)cccc3Cl)C2=O)c1	nt	nt	nt	nt	-2	nt	nt	nt
CCOc1ccc(C2C(C#N)=C(N)N3C(=C2C#N)Sc2ccccc23)cc1 (stereo not drawn)	-0.022	18	9.9*	-0.44	2	25	?	?
CCOc1ncccc1C(=O)Nc1ccc2c(C)cc(=O)oc2c1	-0.24	6	13*	0.44	3	-15	?	?
Cc1cc2c(c(=O)o1)C1(C(=O)N(CC(=O)O)c3ccccc31)C(C#N)=C(N)O2 (stereo not drawn)	-0.51	-13	18*	-0.11	5	-6	60*	54
COc1cccc2cc(-c3nc(-c4cccs4)cs3)c(=O)oc12	-2.4*	33	14*	0.58	-3	55*	?	?
CCOC(=O)C1CCCN(CC(O)COc2ccc(OC)cc2C(C)(C)C)C1 (stereo not drawn)	-0.12	-11	20*	-6.7*	6	-21	335*	-17
O=C(NCc1cccnc1)C1c2ccccc2C(=O)N1Cc1ccco1 (stereo not drawn)	-0.72	5	11*	0.02	10	-3	-16	-19
CCC(O)CNc1nc(-n2nc(C)cc2C)nc2sc3c(c12)CCCC3 (stereo not drawn)	0.76	-6	-0.035	1	5	33	nt	nt
SMILES	D1 allo mod	SF1 activator	M1 agonist	M1 antag	HePTP inh	RORa activator	M1 agonist conf	M4 agonist ctr
COc1cc2c(C(=O)NCCCN3CCN(c4cccc(Cl)c4)CC3)cn(C)c(=O)c2cc1OC	nt	18	-0.49	1.1	16	19	nt	nt
CCOC(=O)CSc1nc(N)c(C#N)cc1C#N	nt	nt	nt	nt	-15	nt	nt	nt
CC(=O)c1cccc(NC(=O)Cc2cccs2)c1	-0.12	-11	-0.68	0.63	11	1	nt	nt
CN1CC(=O)NC1=NC(=O)c1cc(F)c(F)cc1Cl	-0.67	1	-0.0046	0.48	1	3	nt	nt
CCOC(=O)C1=C(N)Oc2cc(C)n(CCc3ccc(OC)c(OC)c3)c(=O)c2C1c1cccnc1 (stereo not drawn)	-0.073	5	8.5*	-0.65	6	-24	?	-67
CC1CCN(CCNC(=O)c2ccc(NC(=O)C3CCCO3)cc2)CC1 (stereo not drawn)	0.13	-8	-0.41	0.033	-10	-1	nt	nt
CCOC(=O)c1ccc(N2NC(=O)/C(=C/c3cc(OC)c(OC)cc3Br)C2=O)cc1	nt	nt	nt	nt	5	nt	nt	nt
CCOC(=O)c1sc(NC(=O)c2ccc([N+](=O)[O-])s2)nc1C	nt	nt	nt	nt	6	nt	nt	nt
S=c1[nH]nc(-c2ccccc2)n1/N=C/c1ccc2c(c1)OCO2	nt	nt	nt	nt	-2	nt	nt	nt
CCOC(=O)CSc1nc2cc3c(cc2cc1C#N)OCO3	0.23	66*	-2.2	0.79	4	48	nt	nt
COC(=O)C1=C(C)Nc2nc(-c3ccccc3)nn2C1c1ccc(C)o1 (stereo not drawn)	-7.3*	1	-0.17	-0.12	6	26	nt	nt
COc1ccc(-n2c(C)nc3c(cnn3-c3ccc(Cl)cc3)c2=O)cc1	-0.56	-8	4.1*	-0.7	4	-41	-9.6	-53
COC(=O)Cc1[nH]nc2c1C(c1cccc(OC)c1OC)C(C#N)=C(N)O2 (stereo not drawn)	0.007	-6	-0.11	-0.017	5	-19	nt	nt
O=C(CSc1nc2c(c(=O)n1-c1ccc(F)cc1)SCC2)N1CCCC1	-0.78	-8	1.8	-0.16	2	-9	nt	nt
Clc1ccc(CCNc2ncnc3nc[nH]c23)cc1	-5.3*	-19	15*	-2.6*	8	-16	?	?
O=C(OC(C(=O)NCC1CCCO1)c1ccccc1F)c1ccco1 (stereo not drawn)	nt	6	0.021	0.45	8	-20	nt	nt
COc1cc([C@@H]2[C@H]3CN(C)CC=C3C(C#N)=C(N)C2(C#N)C#N)cc2c1OCO2	nt	-29	6.6*	0.21	6	-41	31	9.7
c1csc(CCNc2ncnc3sc4c(c23)CCC4)c1	nt	-76	3.9*	-1.3*	1	-72	3.1	-21
O=C(Nc1ccc2c(c1)oc1ccccc12)c1ccc(Br)o1	-0.0039	38	-1.1	-1.4	5	68*	nt	nt

From PubChem BioAssay
